Data taken from ChEMBL document CHEMBL1158454, “Discovery of a potent and orally active hedgehog pathway antagonist (IPI-926)” (J Med Chem, 2009).
Active and inactive are the calls of the source.

Tests used:
in vitro = settings: human
[1] = Inhibition of HedgeHog pathway in mouse C3H10T1/2 cells assessed as inhibition of 20-(S)-hydroxysterol/22-(S)-hydroxysterol-induced osteoblastic differentiation after 72 hrs by alkaline phosphatase assay; settings: C3H 10T1/2, 72 h
Mus musculus [2] = assay: Antitumor activity against Ptc+/- Hic+/- mouse B837Tx cells allografted in NOD/SCID mouse assessed as median time to unmeasurable tumor volume at 40 mg/kg, po administered daily for 21 days; type: functional
Method in brief: (§1)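 NOD/SCID mice given 1 × 10^6 B837Tx cells in the right hind flank. Once tumors reached about 100-200 mm³, N=10/group were gavaged daily for 21 days. Vehicle: 30% (w/w) HPBCD in 0.1 M citrate phosphate buffer, pH 3, dosing solutions 5-10 mg/mL. Tumors measured in two perpendicular dimensions by caliper 3 times weekly. Regrowth monitored over a 21-day post-treatment phase.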

Mus musculus [3] = assay: Antitumor activity against Ptc+/- Hic+/- mouse B837Tx cells allografted in NOD/SCID mouse assessed as effect on recurrence rate on post treatment at 40 mg/kg, po administered daily for 21 days; type: functional, organism-based; design: dose 40 mg/kg
Method in brief: as §1

Mus musculus [4] = assay: Antitumor activity against Ptc+/- Hic+/- mouse B837Tx cells allografted in NOD/SCID mouse assessed as tumor-free interval on 21 days post treatment at 40 mg/kg, po administered daily for 21 days; type: functional
Method in brief: as §1

[5] = Oral bioavailability in Beagle dog at 4 mg/kg; type: ADME, organism-based, Canis lupus familiaris; settings: in vivo
[6] = Plasma clearance in Beagle dog at 1 mg/kg, iv; type: ADME, organism-based, Canis lupus familiaris; design: dose 1 mg/kg, route intravenous
Method in brief: (§2)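 Plasma sampled at 0.083-24 h (T_last 24 h), protein-precipitated with acetonitrile containing jervine internal standard, and quantified by LC/MS/MS. Parameters taken from the concentration-time profile.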

[7] = Volume of distribution in CD1 mouse at 1 mg/kg, iv; type: ADME, organism-based; design: dose 1 mg/kg, route intravenous; settings: in vivo
Method in brief: as §2

[8] = Volume of distribution in Beagle dog at 1 mg/kg, iv; type: ADME, organism-based, Canis lupus familiaris; design: dose 1 mg/kg, route intravenous; settings: in vivo
Method in brief: as §2

[9] = Plasma clearance in cynomolgus monkey at 1 mg/kg, iv; type: ADME, organism-based, Macaca fascicularis; design: dose 1 mg/kg, route intravenous
Method in brief: as §2

[10] = Oral bioavailability in Sprague-Dawley rat at 5 mg/kg; type: ADME, organism-based; settings: in vivo
[11] = Elimination half life in Sprague-Dawley rat at 1 mg/kg, iv; type: ADME, organism-based; design: dose 1 mg/kg, route intravenous; settings: in vivo, read-out: beta t1/2 (converted)
Method in brief: as §2

[12] = Plasma clearance in CD1 mouse at 1 mg/kg, iv; type: ADME, organism-based; design: dose 1 mg/kg, route intravenous
Method in brief: as §2

[13] = Toxicity in po dosed Ptc+/- Hic+/- mouse B837Tx cells allografted NOD/SCID mouse assessed as maximum tolerated dose after 5 days; type: organism-based; settings: in vivo
Method in brief: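 Tumor-bearing immunocompromised mice received repeat oral dosing for 5 days. MTD was defined as the dose tolerated by all animals (N = 3).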

[14] = Volume of distribution in cynomolgus monkey at 1 mg/kg, iv; type: ADME, organism-based, Macaca fascicularis; design: dose 1 mg/kg, route intravenous; settings: in vivo
Method in brief: as §2

[15] = Elimination half life in CD1 mouse at 1 mg/kg, iv; type: ADME, organism-based; design: dose 1 mg/kg, route intravenous; settings: in vivo, read-out: beta t1/2 (converted)
Method in brief: as §2

Mus musculus [16] = assay: Antitumor activity against Ptc+/- Hic+/- mouse B837Tx cells allografted in NOD/SCID mouse assessed as effect on recurrence rate on post treatment at 25 mg/kg, po administered daily for 21 days; type: functional, organism-based; design: dose 25 mg/kg
Mus musculus [17] = assay: Antitumor activity against Ptc+/- Hic+/- mouse B837Tx cells allografted in NOD/SCID mouse assessed as tumor-free interval on 21 days post treatment at 25 mg/kg, po administered daily for 21 days; type: functional, organism-based; design: dose 25 mg/kg
[18] = Elimination half life in cynomolgus monkey at 1 mg/kg, iv; type: ADME, organism-based, Macaca fascicularis; design: dose 1 mg/kg, route intravenous; settings: in vivo, read-out: beta t1/2 (converted)
Method in brief: as §2

[19] = Oral bioavailability in cynomolgus monkey at 4 mg/kg; type: ADME, organism-based, Macaca fascicularis; settings: in vivo
[20] = Elimination half life in Beagle dog at 1 mg/kg, iv; type: ADME, organism-based, Canis lupus familiaris; design: dose 1 mg/kg, route intravenous; settings: in vivo, read-out: beta t1/2 (converted)
Method in brief: as §2

[21] = Plasma clearance in Sprague-Dawley rat at 1 mg/kg, iv; type: ADME, organism-based; design: dose 1 mg/kg, route intravenous
Method in brief: as §2

[22] = Volume of distribution in Sprague-Dawley rat at 1 mg/kg, iv; type: ADME, organism-based; design: dose 1 mg/kg, route intravenous; settings: in vivo
Method in brief: as §2

Mus musculus [23] = assay: Antitumor activity against Ptc+/- Hic+/- mouse B837Tx cells allografted in NOD/SCID mouse assessed as median time to unmeasurable tumor volume at 25 mg/kg, po administered daily for 21 days; type: functional, organism-based; design: dose 25 mg/kg
[24] = Oral bioavailability in CD1 mouse at 5 mg/kg; type: ADME, organism-based; settings: in vivo

`CC1=C2C[C@H]3[C@@H](CC[C@H]4CC(=O)CC[C@@]43C)[C@@H]2CC[C@@]2(C1)O[C@@H]1C[C@H](C)CN[C@H]1[C@H]2C` showed a half-life at 0.5 µM (in vitro; microsomes) of 1.25 h and an EC50 [1] of 0.4 µM.

Work on `CC1=C2C[C@H]3[C@@H](CC[C@@H]4Cc5n[nH]c(C(F)(F)F)c5C[C@@]43C)[C@@H]2CC[C@@]2(C1)O[C@@H]1C[C@H](C)CN[C@H]1[C@H]2C` yielded a half-life at 0.5 µM (in vitro; liver microsomes) of 3.33 h and an EC50 [1] of 0.17 µM.

`CC1=C2C[C@H]3[C@@H](CC[C@@H]4C[C@H](n5ccnn5)CC[C@@]43C)[C@@H]2CC[C@@]2(C1)O[C@@H]1C[C@H](C)CN[C@H]1[C@H]2C` gave a half-life at 0.5 µM (in vitro; liver microsomes) of 0.667 h and an EC50 [1] of 0.024 µM.

`CC1=C2C[C@H]3[C@@H](CC[C@@H]4Cc5nn(C)cc5C[C@@]43C)[C@@H]2CC[C@@]2(C1)O[C@@H]1C[C@H](C)CN[C@H]1[C@H]2C` gave a half-life at 0.5 µM (in vitro; liver microsomes) of 0.583 h and an EC50 [1] of 0.054 µM.

For `CC1=C2C[C@H]3[C@@H](CC=C4C[C@@H](O)CC[C@@]43C)[C@@H]2CC[C@]12O[C@@H]1C[C@H](C)CN[C@H]1[C@H]2C`, the Activity (Mus musculus [2]) was “inactive”, the Activity (Mus musculus [3]) was “inactive” and the Activity (Mus musculus [4]) was “inactive”.

With `CC1=C2C[C@H]3[C@@H](CC[C@@H]4Cc5nocc5C[C@@]43C)[C@@H]2CC[C@@]2(C1)O[C@@H]1C[C@H](C)CN[C@H]1[C@H]2C` the half-life at 0.5 µM (in vitro; microsomes) was 0.133 h and the EC50 [1] was 0.062 µM.

For `CC1=C2C[C@H]3[C@@H](CC[C@@H]4C[C@@H](n5ccnn5)CC[C@@]43C)[C@@H]2CC[C@@]2(C1)O[C@@H]1C[C@H](C)CN[C@H]1[C@H]2C`, the half-life at 0.5 µM (in vitro; liver microsomes) was 1.17 h and the EC50 [1] was 0.13 µM.

Compound `CC1=C2C[C@H]3[C@@H](CC[C@@H]4Cc5[nH][nH]c(=O)c5C[C@@]43C)[C@@H]2CC[C@@]2(C1)O[C@@H]1C[C@H](C)CN[C@H]1[C@H]2C` has a half-life at 0.5 µM (in vitro; liver microsomes) of 1.67 h and an EC50 [1] of 0.17 µM.

`CC1=C2C[C@H]3[C@@H](CC[C@@H]4C[C@@H](O)CC[C@@]43C)[C@@H]2CC[C@@]2(C1)O[C@@H]1C[C@H](C)CN[C@H]1[C@H]2C` gave a half-life at 0.5 µM (in vitro; liver microsomes) of 0.333 h and an EC50 [1] of 0.023 µM.

Compound `CO[C@@H]1CC[C@@]2(C)[C@H](CC[C@H]3[C@@H]4CC[C@@]5(CC(C)=C4C[C@@H]32)O[C@@H]2C[C@H](C)CN[C@H]2[C@H]5C)C1` has a half-life at 0.5 µM (in vitro; microsomes) of 0.333 h and an EC50 [1] of 0.18 µM.

In the case of `CC1=C2C[C@H]3[C@@H](CCC4=CC(=O)CC[C@@]43C)[C@@H]2CC[C@@]2(C1)O[C@@H]1C[C@H](C)CN[C@H]1[C@H]2C`, the bioavailability [5] is reported as 7%, the clearance [6] is reported as 4.7 L/h/kg and the Vd [7] is reported as 18 L/kg. It also gave a half-life at 0.5 µM (in vitro; microsomes) of 1.25 h, a Vd [8] of 13.9 L/kg and a clearance [9] of 6.2 L/h/kg. It also gave a bioavailability [10] of 13%, a half-life [11] of 1.7 h and a clearance [12] of 3.6 L/h/kg. It also gave an MTD at 120 h [13] of 25 mg/kg, a Vd [14] of 21.3 L/kg and a half-life [15] of 3.5 h. The Activity (Mus musculus [16]) was “inactive”, the Activity (Mus musculus [17]) was “inactive” and the half-life [18] was 2.4 h. The bioavailability [19] was 69%, the half-life [20] was 2.2 h and the EC50 [1] was 0.3 µM. The clearance [21] was 12.4 L/h/kg, the Vd [22] was 28 L/kg and the Activity (Mus musculus [23]) was “inactive”. For the same compound, the bioavailability [24] was 79%.

In the case of `CC1=C2C[C@H]3[C@@H](CC[C@@H]4Cc5nn(S(=O)(=O)c6ccc(C)cc6)cc5C[C@@]43C)[C@@H]2CC[C@@]2(C1)O[C@@H]1C[C@H](C)CN[C@H]1[C@H]2C`, the half-life at 0.5 µM (in vitro; liver microsomes) is reported as 1.08 h and the EC50 [1] is reported as 0.9 µM.

Work on `CC1=C2C[C@H]3[C@@H](CC[C@@H]4C[C@H](O)CC[C@@]43C)[C@@H]2CC[C@@]2(C1)O[C@@H]1C[C@H](C)CN[C@H]1[C@H]2C` yielded a half-life at 0.5 µM (in vitro; liver microsomes) of 0.667 h and an EC50 [1] of 0.009 µM.

`CC1=C2C[C@H]3[C@@H](CC[C@@H]4CCCC[C@@]43C)[C@@H]2CC[C@@]2(C1)O[C@@H]1C[C@H](C)CN[C@H]1[C@H]2C` showed an EC50 [1] of 0.76 µM.
